Measurements pooled from the literature.
Protocols differ between the studies behind these lines.
DHODH: Dihydroorotate dehydrogenase (quinone), mitochondrial (DHODH, Homo sapiens, UniProt Q02127)
PIK3CG: Phosphatidylinositol 4,5-bisphosphate 3-kinase catalytic subunit gamma isoform (PIK3CG, Homo sapiens, UniProt P48736)
SCTR: Secretin receptor (SCTR, Homo sapiens, UniProt P47872)

| Compound | target | assay | measurement | value |
| --- | --- | --- | --- | --- |
| Cc1c(C(=O)OC2CC2)nn(C)c1Cc1ccc(C(F)(F)F)nc1 | DHODH | enzyme activity, inhibitor | IC50 | > 100000 nM |
| Cc1nc(Nc2ccc3c(c2)C(C)(C)C(=O)N3C)c2ccccc2n1 | PIK3CG | enzyme activity, inhibitor, ADP detection | IC50 | 389 nM |
| CCn1cc(C)c2c(C(O)c3ccc(Cl)c(F)c3)n(C)nc2c1=O (centres unmarked) | DHODH | enzyme activity, inhibitor | IC50 | > 100000 nM |
| CC1=NN(/C(=N\c2cccnc2)Nc2nnc(C)s2)C(c2ccc(C)cc2)S1 (centres unmarked) | SCTR | cAMP, agonist, TR-FRET | EC50 | > 50000 nM |
| Cc1nc(Nc2ccc3c(c2)/C(=C/c2ccccc2Cl)C(=O)N3)c2ccccc2n1 | PIK3CG | enzyme activity, inhibitor, ADP detection | IC50 | 34.5 nM |
| Cc1nn(C2CC2)c(=O)c2nn(C)c(Cc3ccc(C(F)(F)F)c(C#N)c3)c12 | DHODH | enzyme activity, inhibitor | IC50 | 30000 nM |
| CC1=NN(/C(=N/c2nnc(C)s2)Nc2ccc(C)c(C)c2)C(c2ccc(-c3cccc(C(F)(F)F)c3)cc2)S1 (centres unmarked) | SCTR | cAMP, agonist, TR-FRET | EC50 | 500 nM |
| Cc1nc(N(C)c2ccc3c(c2)/C(=C/c2ccccc2Cl)C(=O)N3C)c2ccccc2n1 | PIK3CG | enzyme activity, inhibitor, ADP detection | IC50 | 105 nM |
| Cc1ccc(N/C(=N\c2nnc(C(C)(C)C)s2)N2N=C(C(C)(C)C)SC2c2cc(F)c(F)c(F)c2)cc1C (centres unmarked) | SCTR | cAMP, agonist, TR-FRET | EC50 | > 50000 nM |
| CCn1cc(C2CC2)c2c(CN3CCC(F)(F)C(C)(C)C3)n(C)nc2c1=O | DHODH | enzyme activity, inhibitor, absorbance | IC50 | > 100000 nM |
| Cc1nc(Nc2ccc3c(c2)CC(=O)N3)c2ccccc2n1 | PIK3CG | enzyme activity, inhibitor, ADP detection | IC50 | 568 nM |
| CN[C@H]1CC[C@@H](c2ccc(Cl)c(Cl)c2)c2ccccc21 | Serine hydroxymethyltransferase, mitochondrial (SHMT2, Homo sapiens, UniProt P34897) | binding, MST | Kd | 12000 nM |
| CC1=NN(/C(=N\c2ccccc2F)Nc2nnc(C)s2)C(c2ccc(C)cc2)S1 (centres unmarked) | SCTR | cAMP, agonist, TR-FRET | EC50 | 19800 nM |
| Cc1cc([C@@H](C)Nc2ccccc2C(=O)O)c2nc(N3CCC(F)(F)CC3)c(C#N)c(=O)n2c1 | PIK3CG | enzyme activity, inhibitor, ADP detection | IC50 | > 10000 nM |
| CNC[C@H](O)c1cccc(O)c1 | Alpha-1D adrenergic receptor (ADRA1D, Homo sapiens, UniProt P25100) | calcium signal, agonist | EC50 | 17.4 nM |
| Cc1nc(Nc2ccc3c(c2)/C(=C/c2ccccc2)C(=O)N3C)c2ccccc2n1 | PIK3CG | enzyme activity, inhibitor, ADP detection | IC50 | 113 nM |
| CCn1ncc2c([C@](O)(c3ccc(C(F)(F)F)c(Cl)c3)C3CC3)n(C)nc2c1=O | DHODH | enzyme activity, inhibitor | IC50 | > 100000 nM |
